procasp7 counter: counter-screen for procaspase-3 activators: activators of human procaspase-7. P55210. recombinant procaspase-7, Ac-DEVD-pNA absorbance 405 nm; D23A/D198A/D206A triple mutant, cannot self-cleave; scale: DMSO 0, 5 µM enzyme 100. activation, % at 8.5 µM. 330,000 tested, 0.093% active;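 active = percent activation above the screen-wide mean plus 3 SD, cut at about 25% in these data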
Target sequence (P55210 whole entry D23A/D198A/D206A): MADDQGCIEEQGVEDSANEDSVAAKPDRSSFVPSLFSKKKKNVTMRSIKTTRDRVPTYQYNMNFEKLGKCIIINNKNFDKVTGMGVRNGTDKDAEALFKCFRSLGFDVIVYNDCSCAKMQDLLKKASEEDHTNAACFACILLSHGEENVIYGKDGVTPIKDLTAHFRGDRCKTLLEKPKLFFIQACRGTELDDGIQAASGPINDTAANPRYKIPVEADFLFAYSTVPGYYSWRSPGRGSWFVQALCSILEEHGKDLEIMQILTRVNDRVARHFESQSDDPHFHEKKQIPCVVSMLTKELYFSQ
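buffer or medium = Zinc-free HEPES/NaCl buffer, pH 7.4 | material = Procaspase-7 triple mutant (PC-7 D3A) | input = 2 µM procaspase-7 mutant as dispensed | signal = Epi-absorbance of released pNA at 405 nm, two timepoints | timing = 1 h preincubation, 2 h reaction | replicates = singlicate compound testing | evaluation = % activation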
proCasp3 act: activates human procaspase-3; recombinant procaspase-3 D3A, Ac-DEVD-pNA absorbance 405 nm; 330,000 tested, 0.11% active; AID 463141; P42574; activation, % at 8.5 µM;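 active = activation above the mean of all tested compounds plus 3 SD, cut at about 21% in these data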;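 note: 0% = DMSO alone and 100% = DMSO wells spiked with extra 5 µM PC-3 D3A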
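Assay system: Procaspase-3 D3A mutant, all three cleavage aspartates alanine. Buffer or medium: Zinc-free HEPES saline buffer with Triton X-100. Times: 1 h compound preincubation, 2 h substrate hydrolysis at 25 °C. Measured by: 405 nm absorbance of p-nitroaniline, reads at 0 and 120 min. Read-out basis: percent activation relative to control range. Replicates: singlicate.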
PME-1 primary: blocks human protein phosphatase methylesterase 1. Q9Y570. recombinant PME-1, FP-Rh probe fluorescence polarization. inhibition, % at 5.9 µM. 320,000 tested, 0.53% active;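 active = inhibition above the campaign mean of all compounds plus 3 SD, cut at about 26% in these data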;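 note: competitive labeling of PME-1 active site by serine hydrolase directed probe; 0% = PME-1 with DMSO and 100% = wells lacking PME-1 enzyme; inhibitors block probe labeling so polarization falls and inhibition rises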
Target sequence (Q9Y570 whole entry, looked up): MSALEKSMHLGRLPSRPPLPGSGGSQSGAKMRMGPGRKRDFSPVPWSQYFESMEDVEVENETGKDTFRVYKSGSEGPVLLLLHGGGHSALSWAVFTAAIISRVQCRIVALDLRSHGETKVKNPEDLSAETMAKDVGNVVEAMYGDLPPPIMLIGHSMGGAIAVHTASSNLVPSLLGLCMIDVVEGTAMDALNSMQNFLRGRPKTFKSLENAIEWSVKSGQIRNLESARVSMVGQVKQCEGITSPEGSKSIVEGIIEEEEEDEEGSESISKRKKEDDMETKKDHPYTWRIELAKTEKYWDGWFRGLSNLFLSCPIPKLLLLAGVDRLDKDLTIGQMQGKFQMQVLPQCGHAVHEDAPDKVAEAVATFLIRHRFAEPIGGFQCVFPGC
LYPLA1 inh: blocks human lysophospholipase 1, a PME1 counter-screen | O75608 | recombinant LYPLA1, FP-Rh probe fluorescence polarization | inhibition, % at 5.9 µM | 320,000 tested, 0.16% active | AID 2174;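 active = inhibition above the mean of all tested compounds plus 3 SD, set per campaign, cut at about 14% in these data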;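 note: inhibitors block serine hydrolase probe labeling of LYPLA1 so polarization falls; 0% = enzyme with DMSO and 100% = wells lacking LYPLA1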
Fam108B counter: blocks mouse Fam108B hydrolase in RBBP9 counter-screen. recombinant Fam108B, FP-Rh probe fluorescence polarization. inhibition, % at 9.51 µM. 300,000 tested, 0.33% active. AID 1947;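 active = inhibition above the screen mean inhibition plus 3 SD, computed separately per campaign, cut at about 18% in these data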;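 note: inhibitors lower polarization as less probe binds the enzyme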
LYPLA2 counter: counter-screen for PME1 inhibitors: inhibitors of human LYPLA2. recombinant LYPLA2, FP-Rh probe fluorescence polarization. 320,000 tested, 0.38% active. O95372. inhibition, % at 5.9 µM;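 active = inhibition above the screen-wide mean plus 3 SD, limit set per campaign, cut at about 26% in these data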;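 note: 0% = LYPLA2 with DMSO and 100% = wells lacking LYPLA2 enzyme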
Fam108b confirm: Fam108b (mouse) hydrolase inhibition, confirmation assay. recombinant Fam108b, FP-Rh probe fluorescence polarization. AID 1978. 930 tested, 44% active. inhibition, % at 9.51 µM. shares compounds with Fam108B counter;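 active = inhibition above a limit from the primary screen, the mean over all compounds plus 3 SD, cut at about 19% in these data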;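 note: 0% = median of active Fam108b wells and 100% = catalytically dead S170A mutant; inhibitors free the probe so polarization falls as inhibition rises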
Fam108b ABPP HTS: inhibits mouse Fam108b in gel-based ABPP. shares compounds with Fam108B counter. recombinant Fam108b, fluorophosphonate probe. inhibition, % at 20 µM. 260 tested, 44% active; in the data active = inhibition above about 40%
Numbers without * were called inactive; . = no result shown. Rows were chosen to be rich in hits. Some 1% of all compounds tested hit in one or more screens of this group.

SMILES	procasp7 counter	proCasp3 act	PME-1 primary	LYPLA1 inh	Fam108B counter	LYPLA2 counter	Fam108b confirm	others
Brc1ccc(-c2csc(Nc3nc(-c4ccc(Br)cc4)cs3)n2)cc1	1	1	22	-8	50*	1	34*	Fam108b ABPP HTS=85*
COc1cccc(/C=N/Nc2ccc([N+](=O)[O-])cn2)c1O	-15	14	75*	-3	51*	0	5
O=c1oc2ccccc2cc1-c1nc2ccccc2o1	2	1	9	-2	-2	0	.
COc1ccc(N/N=C(\C=N\O)C(=O)c2ccc(OC)cc2)cc1	-16	2	57*	5	47*	16	42*
CC(=O)N1CCN(c2ccc(NC(=O)c3ccc([N+](=O)[O-])cc3Cl)cc2)CC1	-12	5	3	-1	-2	6	.
c1ccc2c(-c3cc(C4CCNCC4)[nH]n3)cccc2c1	3	2	0	-3	-3	-8	.
COc1ccc(Cl)cc1N1C(=O)CC(Sc2ccccc2N)C1=O (stereo not given)	1	0	2	-2	-1	-3	.
COC(=O)C1=C(C)NC(C)=C(C(=O)OCC2CCCO2)C1c1cccc(Br)c1 (stereo not given)	-6	1	-5	3	-1	1	.
COc1cc(-c2nc(-c3ccc4c(c3)-c3ccccc3S4(=O)=O)c(-c3ccccc3)[nH]2)cc(OC)c1OC	-16	-5	14	-11	29*	-4	4
Cc1cc(C)c(S(=O)(=O)c2ccccc2)c(OC(=O)c2c(F)cccc2F)n1	7	-1	0	3	6	6	.
C=CCn1c2ccccc2c(=O)c2cc(C#CC[C@@H](C)O)ccc21	-10	-4	1	-6	.	-14	.
COc1ccccc1/C=C1\S/C(=N/NC(=O)c2cccc(Br)c2)NC1=O	9	5	8	0	21*	2	17
O=C(CN(c1ccccn1)S(=O)(=O)c1ccccc1)N/N=C/c1cccc([N+](=O)[O-])c1	16	8	5	2	11	-2	.
COc1cc(O)ccc1C(=O)CCc1ccc(O)cc1	-4	-1	-3	3	-8	-1	.
O=C(CSc1ccc(-c2ccco2)nn1)NCc1ccccc1Cl	-7	-6	17	6	22*	11	6
CCCC1Nc2ccc(C(=O)O)cc2C2C=CCC12 (stereo not given)	-15	0	-22	-5	25*	0	1
COc1ccc(C2CC(c3cccc(Br)c3)=NN2c2ccc(S(N)(=O)=O)cc2)cc1 (stereo not given)	-42	-4	.	.	.	.	.
CN(C)C(C)(C)/C=C/C(O)(c1ccccc1)c1ccccc1	-4	-2	-6	-2	-1	-2	.
CCc1cc(C(Cc2ccc3ccccc3n2)=NO)c(O)cc1O	.	.	.	.	.	.	.	Fam108b ABPP HTS=40*
CC(C)Oc1ccc(CCC(=O)N/N=C/c2ccc3c(c2)OCO3)cc1	10	-4	41*	-1	25*	8	0
N#C/C(=N\Nc1ccc(S(=O)(=O)N2CCc3ccccc32)cc1)C(N)=S	-26	-37	12	-10	22*	-11	27*
Cc1ccc(/C=C2\C(=O)ON=C2c2ccccc2)o1	-10	6	-5	1	1	-2	.
COc1ccc(-c2oc3ccccc3c(=O)c2OC(C)=O)cc1	-10	-7	2	3	-1	0	.
CCOc1ccc(/C=N/NC(=O)c2ccc(F)cc2)cc1CN1CC2CC(C1)c1cccc(=O)n1C2 (stereo not given)	5	0	-2	1	.	-3	.
CCCC(=O)Nc1c(-c2cccc(C)c2)c(=O)c2ccccc2n1C	1	7	4	-2	1	3	.
SMILES	procasp7 counter	proCasp3 act	PME-1 primary	LYPLA1 inh	Fam108B counter	LYPLA2 counter	Fam108b confirm	others
Cc1cc(Nc2ccc(Cl)cc2)nc(NCc2ccccc2)n1	3	-4	14	-5	34*	-1	32*	Fam108b ABPP HTS=45*
O=C(COC(=O)c1ccccc1C(=O)OCC(=O)NCCc1c[nH]c2ccccc12)NCCc1c[nH]c2ccccc12	-7	4	9	-7	19*	-7	11
CC1(C)CC(=O)C2=C(C1)N=C1c3ccccc3C(=O)C1C2c1ccc(Cl)cc1 (stereo not given)	0	8	14	-11	8	-6	.
CCc1cc(/C(Cc2ccc3ccccc3n2)=N\O)c(O)cc1O	2	-4	34*	8	25*	17	30*
CC(Sc1nnc(NC2CCCCC2)s1)C(=O)Nc1ccc2c(c1)C(=O)c1ccccc1C2=O (stereo not given)	3	-2	32*	-7	27*	-10	5
COc1ccc(OC)c(NC(=O)Nc2ccc(Cl)cc2)c1	7	4	21	-12	23*	-2	14
Clc1ccc2[nH]c3c(c2c1)CCc1cn[nH]c1-3	1	1	40*	-6	22*	12	12
CCOC(=O)c1cc(S(=O)(=O)N2CCC(C)CC2)cn1C	8	-2	2	-2	-3	0	.
Nc1c(S(=O)(=O)c2cccc(Cl)c2)c2nc3ccccc3nc2n1N=Cc1ccc(O)c(O)c1	.	.	.	.	.	.	.	Fam108b ABPP HTS=80*
COc1ccccc1NC(=O)N1CCc2[nH]c3ccc(F)cc3c2C1	14	-6	6	-2	21*	-1	-6
Oc1c(Br)cc(Br)cc1CNc1cccc2cccnc12	-21	-6	25	-1	36*	14	14
Cc1ccc(S(=O)(=O)/N=C2\C=C(Nc3cccc(C(=O)O)c3)C(=O)c3ccccc32)cc1	-4	-9	25	3	50*	21	60*	Fam108b ABPP HTS=0
CC(C)=CCC1=C(OCC(=O)O)C(=O)c2ccccc2C1=O	-2	1	21	2	23*	8	12
CCN(CC)c1nc2c3c(nc4c(c3c1C#N)CC(=O)N4c1ccc(Cl)cc1)NC(C)=N2	2	0	27*	-10	24*	-4	18*
O=C(NCc1ccco1)c1sc(=S)n2c1[nH]c(=O)c1ccccc12	-3	-2	16	2	38*	10	34*	Fam108b ABPP HTS=15
O=C(NN1C(=O)/C(=C\c2ccc(O)c([N+](=O)[O-])c2)SC1=S)c1ccccc1Cl	-17	-13	3	-3	25*	-3	20*
Oc1ccc(Cl)cc1CNc1cccc2cccnc12	-22	-8	7	-6	21*	1	0

Source: PubChem BioAssay (The Scripps Research Institute Molecular Screening Center)
